Values after ≈ are worked out from the molar mass of the structure shown.
Legend:
Bacillus subtilis [1] = assay: Antibacterial activity against Bacillus subtilis ATCC 6633 at 100 ug/ml after 24 hrs by disc-diffusion method; format: functional; conditions: ATCC 6633, 24 h, read-out: IZ
Bacillus subtilis [2] = assay: Antibacterial activity against Bacillus subtilis ATCC 6633 after 18 to 24 hrs; format: functional
Bacillus subtilis [3] = assay: Antibacterial activity against Bacillus subtilis ATCC 6633 at 200 ug/ml after 24 hrs by disc-diffusion method; format: functional; conditions: ATCC 6633, 24 h, read-out: IZ
Pseudomonas aeruginosa [4] = assay: Antibacterial activity against Pseudomonas aeruginosa ATCC 27853 at 200 ug/ml after 24 hrs by disc-diffusion method; format: functional; conditions: ATCC 27853, 24 h, read-out: IZ
Aspergillus niger [5] = assay: Antifungal activity against Aspergillus niger at 200 ug/ml after 48 hrs by agar diffusion method; format: functional; conditions: read-out: IZ
Procedure, shortened: (§1)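 Agar well diffusion on Sabouraud agar (peptone 1 g, D-glucose 4 g, agar 2 g per 100 ml water, pH 5.7). Plates were lawned with a saline suspension of spores, excess was decanted, and plates were dried 1 h at 37 °C. Compounds in DMSO went into punched wells, and inhibition zones were measured against controls, with voriconazole as standard.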

Candida albicans [6] = assay: Antifungal activity against Candida albicans after 48 hrs; format: functional
Pseudomonas aeruginosa [7] = assay: Antibacterial activity against Pseudomonas aeruginosa ATCC 27853 after 24 hrs by broth dilution technique; format: functional; conditions: ATCC 27853, 24 h
Procedure, shortened: (§2)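 MIC by broth dilution: nutrient broth containing logarithmic two-fold serial dilutions of compound was inoculated with about 5 × 10⁵ c.f.u. of actively dividing bacteria.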

Bacillus subtilis [8] = assay: Antibacterial activity against Bacillus subtilis ATCC 6633 after 24 hrs by broth dilution technique; format: functional; conditions: ATCC 6633, 24 h; procedure, shortened: as §2
Aspergillus niger [9] = assay: Antifungal activity against Aspergillus niger at 100 ug/ml after 3 to 4 days by agar diffusion method; conditions: read-out: IZ
Pseudomonas aeruginosa [10] = assay: Antibacterial activity against Pseudomonas aeruginosa ATCC 27853 at 100 ug/ml after 24 hrs by disc-diffusion method; format: functional; conditions: ATCC 27853, 24 h, read-out: IZ
Staphylococcus aureus [11] = assay: Antibacterial activity against Staphylococcus aureus ATCC 25923 at 100 ug/ml after 24 hrs by disc-diffusion method; format: functional; conditions: ATCC 25923, 24 h, read-out: IZ
Escherichia coli [12] = assay: Antibacterial activity against Escherichia coli ATCC 25922 at 200 ug/ml after 24 hrs by disc-diffusion method; format: functional; conditions: ATCC 25922, 24 h, read-out: IZ
Staphylococcus aureus [13] = assay: Antibacterial activity against Staphylococcus aureus ATCC 25923 at 200 ug/ml after 24 hrs by disc-diffusion method; format: functional; conditions: ATCC 25923, 24 h, read-out: IZ
Staphylococcus aureus [14] = assay: Antibacterial activity against Staphylococcus aureus ATCC 25923 after 18 to 24 hrs; format: functional
Escherichia coli [15] = assay: Antibacterial activity against Escherichia coli ATCC 25922 after 18 to 24 hrs; format: functional
Staphylococcus aureus [16] = assay: Antibacterial activity against Staphylococcus aureus ATCC 25923 after 24 hrs by broth dilution technique; format: functional; conditions: ATCC 25923, 24 h; procedure, shortened: as §2
Escherichia coli [17] = assay: Antibacterial activity against Escherichia coli ATCC 25922 after 24 hrs by broth dilution technique; format: functional; conditions: ATCC 25922, 24 h; procedure, shortened: as §2
Escherichia coli [18] = assay: Antibacterial activity against Escherichia coli ATCC 25922 at 100 ug/ml after 24 hrs by disc-diffusion method; format: functional; conditions: ATCC 25922, 24 h, read-out: IZ
Aspergillus niger [19] = assay: Antifungal activity against Aspergillus niger after 48 hrs; format: functional
Pseudomonas aeruginosa [20] = assay: Antibacterial activity against Pseudomonas aeruginosa ATCC 27853 after 18 to 24 hrs; format: functional
Candida albicans [21] = assay: Antifungal activity against Candida albicans at 200 ug/ml after 48 hrs by agar diffusion method; format: functional; conditions: read-out: IZ; procedure, shortened: as §1
Candida albicans [22] = assay: Antifungal activity against Candida albicans at 100 ug/ml after 48 hrs by agar diffusion method; format: functional; conditions: read-out: IZ; procedure, shortened: as §1

| Structure (SMILES) | zone of inhibition at 100 µg/mL (Bacillus subtilis [1]) [mm] | MBC (Bacillus subtilis [2]) [µg/mL] | zone of inhibition at 200 µg/mL (Bacillus subtilis [3]) [mm] | zone of inhibition at 200 µg/mL (Pseudomonas aeruginosa [4]) [mm] | zone of inhibition at 200 µg/mL (Aspergillus niger [5]) [mm] | MFC (Candida albicans [6]) [µg/mL] | MIC (Candida albicans [6]) [µg/mL] | MIC (Pseudomonas aeruginosa [7]) [µg/mL] | MIC (Bacillus subtilis [8]) [µg/mL] | zone of inhibition at 100 µg/mL (Aspergillus niger [9]) [mm] | zone of inhibition at 100 µg/mL (Pseudomonas aeruginosa [10]) [mm] | zone of inhibition at 100 µg/mL (Staphylococcus aureus [11]) [mm] | zone of inhibition at 200 µg/mL (Escherichia coli [12]) [mm] | zone of inhibition at 200 µg/mL (Staphylococcus aureus [13]) [mm] | MBC (Staphylococcus aureus [14]) [µg/mL] | MBC (Escherichia coli [15]) [µg/mL] | MIC (Staphylococcus aureus [16]) [µg/mL] | MIC (Escherichia coli [17]) [µg/mL] | zone of inhibition at 100 µg/mL (Escherichia coli [18]) [mm] | MFC (Aspergillus niger [19]) [µg/mL] | further results |
| --- | --- | --- | --- | --- | --- | --- | --- | --- | --- | --- | --- | --- | --- | --- | --- | --- | --- | --- | --- | --- | --- |
| COc1ccc(C(=O)/C=C/c2ccc(OCc3nnc(-c4ccccc4)o3)c(OC)c2)cc1 | 12 | 12.5 (≈ 28.3 µM) | 14 | 26 | 24 | 25 (≈ 56.5 µM) | 6 (≈ 13.6 µM) | 12.5 (≈ 28.3 µM) | 6 (≈ 13.6 µM) | 23 | 25 | 16 | 21 | 18 | 25 (≈ 56.5 µM) | 25 (≈ 56.5 µM) | 12.5 (≈ 28.3 µM) | 12.5 (≈ 28.3 µM) | 19 | 25 (≈ 56.5 µM) | MIC (Aspergillus niger [19]): 12.5 µg/mL (≈ 28.3 µM); MBC (Pseudomonas aeruginosa [20]): 50 µg/mL (≈ 113 µM); zone of inhibition at 200 µg/mL (Candida albicans [21]): 17 mm; zone of inhibition at 100 µg/mL (Candida albicans [22]): 15 mm |
| COc1ccc(C(=O)/C=C/c2ccc(OCc3nnc(-c4ccc(C)cc4)o3)c(OC)c2)cc1 | 12 | 25 (≈ 54.8 µM) | 14 | 24 | 23 | 25 (≈ 54.8 µM) | 12.5 (≈ 27.4 µM) | 12.5 (≈ 27.4 µM) | 12.5 (≈ 27.4 µM) | 20 | 23 | 15 | 21 | 17 | 25 (≈ 54.8 µM) | 25 (≈ 54.8 µM) | 12.5 (≈ 27.4 µM) | 6 (≈ 13.1 µM) | 19 | 25 (≈ 54.8 µM) | MIC (Aspergillus niger [19]): 12.5 µg/mL (≈ 27.4 µM); MBC (Pseudomonas aeruginosa [20]): 25 µg/mL (≈ 54.8 µM); zone of inhibition at 200 µg/mL (Candida albicans [21]): 18 mm; zone of inhibition at 100 µg/mL (Candida albicans [22]): 16 mm |
| COc1ccc(C(=O)/C=C/c2ccc(OCc3nnc(-c4ccccc4O)o3)c(OC)c2)cc1 | 18 | 12.5 (≈ 27.3 µM) | 20 | 32 | 26 | 12.5 (≈ 27.3 µM) | 6 (≈ 13.1 µM) | 12.5 (≈ 27.3 µM) | 6 (≈ 13.1 µM) | 25 | 30 | 21 | 26 | 23 | 6 (≈ 13.1 µM) | 12.5 (≈ 27.3 µM) | 6 (≈ 13.1 µM) | 6 (≈ 13.1 µM) | 25 | 12.5 (≈ 27.3 µM) | MIC (Aspergillus niger [19]): 6 µg/mL (≈ 13.1 µM); MBC (Pseudomonas aeruginosa [20]): 25 µg/mL (≈ 54.5 µM); zone of inhibition at 200 µg/mL (Candida albicans [21]): 21 mm; zone of inhibition at 100 µg/mL (Candida albicans [22]): 19 mm |
| COc1ccc(C(=O)/C=C/c2ccc(OCc3nnc(COc4ccccc4)o3)c(OC)c2)cc1 | 13 | 12.5 (≈ 26.5 µM) | 16 | 28 | 19 | 25 (≈ 52.9 µM) | 12.5 (≈ 26.5 µM) | 25 (≈ 52.9 µM) | 12.5 (≈ 26.5 µM) | 16 | 26 | 17 | 22 | 19 | 25 (≈ 52.9 µM) | 12.5 (≈ 26.5 µM) | 12.5 (≈ 26.5 µM) | 25 (≈ 52.9 µM) | 21 | 12.5 (≈ 26.5 µM) | MIC (Aspergillus niger [19]): 6 µg/mL (≈ 12.7 µM); MBC (Pseudomonas aeruginosa [20]): 12.5 µg/mL (≈ 26.5 µM); zone of inhibition at 200 µg/mL (Candida albicans [21]): 14 mm; zone of inhibition at 100 µg/mL (Candida albicans [22]): 11 mm |
| COc1cc(/C=C/C(=O)c2ccc(O)cc2)ccc1OCc1nnc(-c2ccccc2)o1 | 13 | 25 (≈ 58.4 µM) | 15 | 27 | 24 | 25 (≈ 58.4 µM) | 12.5 (≈ 29.2 µM) | 25 (≈ 58.4 µM) | 12.5 (≈ 29.2 µM) | 22 | 25 | 17 | 23 | 18 | 50 (≈ 117 µM) | 50 (≈ 117 µM) | 25 (≈ 58.4 µM) | 12.5 (≈ 29.2 µM) | 21 | 50 (≈ 117 µM) | MIC (Aspergillus niger [19]): 25 µg/mL (≈ 58.4 µM); MBC (Pseudomonas aeruginosa [20]): 50 µg/mL (≈ 117 µM); zone of inhibition at 200 µg/mL (Candida albicans [21]): 18 mm; zone of inhibition at 100 µg/mL (Candida albicans [22]): 16 mm |
| COc1cc(/C=C/C(=O)c2ccc(O)cc2)ccc1OCc1nnc(-c2ccccc2O)o1 | 16 | 12.5 (≈ 28.1 µM) | 18 | 28 | 29 | 12.5 (≈ 28.1 µM) | 6 (≈ 13.5 µM) | 6 (≈ 13.5 µM) | 6 (≈ 13.5 µM) | 27 | 27 | 19 | 24 | 20 | 12.5 (≈ 28.1 µM) | 25 (≈ 56.3 µM) | 6 (≈ 13.5 µM) | 12.5 (≈ 28.1 µM) | 23 | 12.5 (≈ 28.1 µM) | MIC (Aspergillus niger [19]): 6 µg/mL (≈ 13.5 µM); MBC (Pseudomonas aeruginosa [20]): 12.5 µg/mL (≈ 28.1 µM); zone of inhibition at 200 µg/mL (Candida albicans [21]): 24 mm; zone of inhibition at 100 µg/mL (Candida albicans [22]): 21 mm |
| COc1cc(/C=C/C(=O)c2ccc(O)cc2)ccc1OCc1nnc(COc2ccccc2)o1 | 14 | 25 (≈ 54.5 µM) | 16 | 27 | 24 | 25 (≈ 54.5 µM) | 12.5 (≈ 27.3 µM) | 12.5 (≈ 27.3 µM) | 12.5 (≈ 27.3 µM) | 22 | 25 | 17 | 22 | 18 | 12.5 (≈ 27.3 µM) | 12.5 (≈ 27.3 µM) | 6 (≈ 13.1 µM) | 6 (≈ 13.1 µM) | 20 | 12.5 (≈ 27.3 µM) | MIC (Aspergillus niger [19]): 6 µg/mL (≈ 13.1 µM); MBC (Pseudomonas aeruginosa [20]): 25 µg/mL (≈ 54.5 µM); zone of inhibition at 200 µg/mL (Candida albicans [21]): 19 mm; zone of inhibition at 100 µg/mL (Candida albicans [22]): 17 mm |
